“And” between values parts separate entries of the source, which are not always exact repeats. Equal values may be shown once.
Test system: U2OS
Assay: Multiplex assay against U2OS
Assay type: toxicity, cell-based
Details: human
In short: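 At seeding, live cells were stained with Hoechst33342, BioTracker Green Microtubule Cytoskeleton Dye, MitoTracker Red and Annexin V Alexa Fluor 680. After compound addition they were imaged on a CQ1 microscope at 37°C and 5% CO2, and CellPathfinder machine-learning gating sorted them into Hoechst high-intensity objects or normal cells, with normal cells further split into healthy, pyknosed or fragmented nuclei and pyknosed cells into mitotic or apoptotic. Tubulin, mitochondrial-mass and membrane-permeability phenotypes are given as per cents of cells with healthy nuclei.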

[1] = 12 h, 1 µM, compound concentration 1 uM
[2] = 12 h, 10 µM, compound concentration 10 uM
[3] = 24 h, 1 µM, compound concentration 1 uM
[4] = 24 h, 10 µM, compound concentration 10 uM
[5] = 48 h, 1 µM, compound concentration 1 uM
[6] = 48 h, 10 µM, compound concentration 10 uM

What does the source list for `N#Cc1c(Oc2cccc(OS(=O)(=O)CCCC(F)(F)F)c2)cccc1C(F)(F)F`?
Population Apoptotic (%) [1]: 77% and 81%; Population Fragmented Nuclei (%) [1]: 27% and 12%; Population Healthy Nuclei (%) [1]: 61% and 76%; Population Hoechst High Intensity Objects (%) [1]: 3% and 0%; Population Membrane Permeable-Phenotype (%) [1]: 4% and 7%; Population Mitochondria Different-Phenotype (%) [1]: 2% and 7%; Population Mitotic Cells (%) [1]: 22% and 18%; Population Normal (%) [1]: 96% and 99%; Population Pyknosed Nuclei (%) [1]: 10%; Population Tubulin-Different-Phenotype (%) [1]: 0% and 8%; Total Cell Count [1]: 220 and 109; Population Apoptotic (%) [2]: 78% and 90%; Population Fragmented Nuclei (%) [2]: 27% and 14%; Population Healthy Nuclei (%) [2]: 63% and 75%; Population Hoechst High Intensity Objects (%) [2]: 3% and 0%; Population Membrane Permeable-Phenotype (%) [2]: 11% and 21%; Population Mitochondria Different-Phenotype (%) [2]: 8% and 4%; Population Mitotic Cells (%) [2]: 21% and 9%; Population Normal (%) [2]: 96% and 99%; Population Pyknosed Nuclei (%) [2]: 8% and 9%; Population Tubulin-Different-Phenotype (%) [2]: 7%; Total Cell Count [2]: 222 and 112; Population Apoptotic (%) [3]: 75% and 90%; Population Fragmented Nuclei (%) [3]: 25% and 12%; Population Healthy Nuclei (%) [3]: 61% and 79%; Population Hoechst High Intensity Objects (%) [3]: 2% and 1%; Population Membrane Permeable-Phenotype (%) [3]: 4% and 11%; Population Mitochondria Different-Phenotype (%) [3]: 2% and 3%; Population Mitotic Cells (%) [3]: 24% and 10%; Population Normal (%) [3]: 97% and 98%; Population Pyknosed Nuclei (%) [3]: 12% and 7%; Population Tubulin-Different-Phenotype (%) [3]: 3% and 7%; Total Cell Count [3]: 263 and 130; Population Apoptotic (%) [4]: 66%; Population Fragmented Nuclei (%) [4]: 26% and 9%; Population Healthy Nuclei (%) [4]: 66% and 83%; Population Hoechst High Intensity Objects (%) [4]: 6% and 3%; Population Membrane Permeable-Phenotype (%) [4]: 10% and 11%; Population Mitochondria Different-Phenotype (%) [4]: 8% and 0%; Population Mitotic Cells (%) [4]: 33%; Population Normal (%) [4]: 93% and 96%; Population Pyknosed Nuclei (%) [4]: 7%; Population Tubulin-Different-Phenotype (%) [4]: 5% and 7%; Total Cell Count [4]: 252 and 130; Population Apoptotic (%) [5]: 87% and 100%; Population Fragmented Nuclei (%) [5]: 17% and 16%; Population Healthy Nuclei (%) [5]: 70% and 73%; Population Hoechst High Intensity Objects (%) [5]: 3% and 2%; Population Membrane Permeable-Phenotype (%) [5]: 4% and 9%; Population Mitochondria Different-Phenotype (%) [5]: 0% and 4%; Population Mitotic Cells (%) [5]: 12% and 0%; Population Normal (%) [5]: 96% and 97%; Population Pyknosed Nuclei (%) [5]: 11% and 9%; Population Tubulin-Different-Phenotype (%) [5]: 3% and 7%; Total Cell Count [5]: 361 and 195; Population Apoptotic (%) [6]: 91% and 100%; Population Fragmented Nuclei (%) [6]: 23% and 11%; Population Healthy Nuclei (%) [6]: 64% and 77%; Population Hoechst High Intensity Objects (%) [6]: 4% and 3%; Population Membrane Permeable-Phenotype (%) [6]: 10% and 13%; Population Mitochondria Different-Phenotype (%) [6]: 6% and 4%; Population Mitotic Cells (%) [6]: 8% and 0%; Population Normal (%) [6]: 95% and 96%; Population Pyknosed Nuclei (%) [6]: 11% and 10%; Population Tubulin-Different-Phenotype (%) [6]: 6% and 7%; Total Cell Count [6]: 328 and 184

Which “Population Apoptotic (%)” value [1] does the source give for `Nc1nc(-c2ccco2)c2cnn(Cc3ccccc3F)c2n1` here?
Its value is 82% and 92%.

And the “Population Fragmented Nuclei (%)” value [1]?
Its value is 23%.

What about the “Population Healthy Nuclei (%)” value [1] of the same molecule?
The value was 68% and 64%.

And the “Population Hoechst High Intensity Objects (%)” value [1]?
The value was 1% and 0%.

And the “Population Membrane Permeable-Phenotype (%)” value [1]?
Its value is 4% and 12%.

And the “Population Mitochondria Different-Phenotype (%)” value [1]?
The value was 2% and 5%.

What about the “Population Mitotic Cells (%)” value [1] of the same molecule?
Its value is 17% and 7%.

And the “Population Normal (%)” value [1]?
Its value is 98% and 99%.

And the “Population Pyknosed Nuclei (%)” value [1]?
The value was 8% and 12%.

What about the “Population Tubulin-Different-Phenotype (%)” value [1] of the same molecule?
The value was 3% and 8%.

What about the “Total Cell Count” value [1] of the same molecule?
The value was 280 and 109.

And the “Population Apoptotic (%)” value [2]?
The value was 87% and 77%.

And the “Population Fragmented Nuclei (%)” value [2]?
Its value is 41% and 20%.

What about the “Population Healthy Nuclei (%)” value [2] of the same molecule?
The value was 45% and 72%.

And the “Population Hoechst High Intensity Objects (%)” value [2]?
Its value is 5% and 0%.

And the “Population Membrane Permeable-Phenotype (%)” value [2]?
Its value is 10% and 5%.

And the “Population Mitochondria Different-Phenotype (%)” value [2]?
The value was 4% and 5%.

What about the “Population Mitotic Cells (%)” value [2] of the same molecule?
Its value is 12% and 22%.

And the “Population Normal (%)” value [2]?
The value was 94% and 99%.

What about the “Population Pyknosed Nuclei (%)” value [2] of the same molecule?
Its value is 12% and 7%.

What about the “Population Tubulin-Different-Phenotype (%)” value [2] of the same molecule?
The value was 7% and 1%.

And the “Total Cell Count” value [2]?
Its value is 197 and 125.

What about the “Population Apoptotic (%)” value [3] of the same molecule?
Its value is 96% and 84%.

What about the “Population Fragmented Nuclei (%)” value [3] of the same molecule?
Its value is 19% and 18%.

What about the “Population Healthy Nuclei (%)” value [3] of the same molecule?
Its value is 70% and 71%.

And the “Population Hoechst High Intensity Objects (%)” value [3]?
Its value is 1% and 4%.

What about the “Population Membrane Permeable-Phenotype (%)” value [3] of the same molecule?
The value was 4% and 10%.

And the “Population Mitochondria Different-Phenotype (%)” value [3]?
The value was 1% and 3%.

And the “Population Normal (%)” value [3]?
The value was 98% and 95%.

And the “Population Pyknosed Nuclei (%)” value [3]?
The value was 9% and 10%.

What about the “Population Tubulin-Different-Phenotype (%)” value [3] of the same molecule?
The value was 2% and 8%.

What about the “Total Cell Count” value [3] of the same molecule?
Its value is 332 and 127.

What about the “Population Apoptotic (%)” value [4] of the same molecule?
Its value is 82% and 90%.

And the “Population Fragmented Nuclei (%)” value [4]?
Its value is 38% and 19%.

What about the “Population Healthy Nuclei (%)” value [4] of the same molecule?
The value was 53% and 73%.

And the “Population Hoechst High Intensity Objects (%)” value [4]?
The value was 5% and 1%.

And the “Population Membrane Permeable-Phenotype (%)” value [4]?
Its value is 7% and 5%.

And the “Population Mitochondria Different-Phenotype (%)” value [4]?
The value was 3% and 0%.

And the “Population Mitotic Cells (%)” value [4]?
Its value is 17% and 9%.

And the “Population Normal (%)” value [4]?
The value was 94% and 98%.

And the “Population Pyknosed Nuclei (%)” value [4]?
The value was 7%.

What about the “Population Tubulin-Different-Phenotype (%)” value [4] of the same molecule?
Its value is 5% and 4%.

What about the “Total Cell Count” value [4] of the same molecule?
The value was 230 and 157.

And the “Population Apoptotic (%)” value [5]?
The value was 94% and 95%.

And the “Population Fragmented Nuclei (%)” value [5]?
Its value is 17% and 16%.

What about the “Population Healthy Nuclei (%)” value [5] of the same molecule?
The value was 74% and 67%.

And the “Population Hoechst High Intensity Objects (%)” value [5]?
The value was 1% and 6%.

What about the “Population Membrane Permeable-Phenotype (%)” value [5] of the same molecule?
The value was 2% and 5%.

What about the “Population Mitochondria Different-Phenotype (%)” value [5] of the same molecule?
Its value is 2% and 5%.

And the “Population Mitotic Cells (%)” value [5]?
The value was 5% and 4%.

And the “Population Normal (%)” value [5]?
The value was 98% and 93%.

And the “Population Pyknosed Nuclei (%)” value [5]?
Its value is 7% and 15%.

What about the “Population Tubulin-Different-Phenotype (%)” value [5] of the same molecule?
The value was 2% and 1%.

And the “Population Apoptotic (%)” value [6]?
The value was 95% and 86%.

What about the “Population Fragmented Nuclei (%)” value [6] of the same molecule?
Its value is 37% and 23%.

What about the “Population Healthy Nuclei (%)” value [6] of the same molecule?
The value was 51% and 69%.

And the “Population Hoechst High Intensity Objects (%)” value [6]?
The value was 11% and 2%.

And the “Population Membrane Permeable-Phenotype (%)” value [6]?
Its value is 17% and 12%.

What about the “Population Mitochondria Different-Phenotype (%)” value [6] of the same molecule?
The value was 6%.

And the “Population Mitotic Cells (%)” value [6]?
Its value is 4% and 13%.

What about the “Population Normal (%)” value [6] of the same molecule?
The value was 88% and 97%.

And the “Population Pyknosed Nuclei (%)” value [6]?
The value was 10% and 7%.

What about the “Population Tubulin-Different-Phenotype (%)” value [6] of the same molecule?
The value was 11% and 6%.

What about the “Total Cell Count” value [6] of the same molecule?
The value was 252 and 196.
